Several values for one entry are separate records, joined by “and”; a condition that tells them apart may be missing. Identical values can stand only once.
System: Fibroblast
Experiment: Multiplex assay against human fibroblast
Type: toxicity, cell-based
Conditions: number of replicates 2
Procedure, shortened: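 At seeding, live cells were stained with Hoechst33342, BioTracker Green Microtubule Cytoskeleton Dye, MitoTracker Red and Annexin V Alexa Fluor 680. After compound addition they were imaged on a CQ1 microscope at 37°C and 5% CO2, and CellPathfinder machine-learning gating sorted them into Hoechst high-intensity objects or normal cells, with normal cells further split into healthy, pyknosed or fragmented nuclei and pyknosed cells into mitotic or apoptotic. Tubulin, mitochondrial-mass and membrane-permeability phenotypes are given as per cents of cells with healthy nuclei.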

[1] = 12 h, 1 µM, compound concentration 1 uM
[2] = 12 h, 10 µM, compound concentration 10 uM
[3] = 24 h, 1 µM, compound concentration 1 uM
[4] = 24 h, 10 µM, compound concentration 10 uM
[5] = 48 h, 1 µM, compound concentration 1 uM
[6] = 48 h, 10 µM, compound concentration 10 uM

`COc1cc(Nc2cnc(C#N)c(O[C@H](C)CN(C)C)n2)ncc1-c1cnn(C)c1` was tested, and the “Population Apoptotic (%)” value [1] was 37% and 47%, the “Population Fragmented Nuclei (%)” value [1] was 12% and 13% and the “Population Healthy Nuclei (%)” value [1] was 67% and 77%. The “Population Hoechst High Intensity Objects (%)” value [1] was 0%, the “Population Membrane Permeable-Phenotype (%)” value [1] was 3% and 2% and the “Population Mitochondria Different-Phenotype (%)” value [1] was 1%. For the same molecule, the “Population Mitotic Cells (%)” value [1] was 62% and 52%, the “Population Normal (%)” value [1] was 100% and the “Population Pyknosed Nuclei (%)” value [1] was 20% and 9%. For the same molecule, the “Population Tubulin-Different-Phenotype (%)” value [1] was 11% and 3%, the “Total Cell Count” value [1] was 185 and 222 and the “Population Apoptotic (%)” value [2] was 37% and 41%. The “Population Fragmented Nuclei (%)” value [2] was 24% and 26%, the “Population Healthy Nuclei (%)” value [2] was 69% and 64% and the “Population Hoechst High Intensity Objects (%)” value [2] was 0%. The “Population Membrane Permeable-Phenotype (%)” value [2] was 2% and 4%, the “Population Mitochondria Different-Phenotype (%)” value [2] was 0% and the “Population Mitotic Cells (%)” value [2] was 62% and 58%. The “Population Normal (%)” value [2] was 99% and 100%, the “Population Pyknosed Nuclei (%)” value [2] was 5% and 8% and the “Population Tubulin-Different-Phenotype (%)” value [2] was 26% and 17%. For the same molecule, the “Total Cell Count” value [2] was 300 and 346, the “Population Apoptotic (%)” value [3] was 50% and 40% and the “Population Fragmented Nuclei (%)” value [3] was 9% and 11%. For the same molecule, the “Population Healthy Nuclei (%)” value [3] was 80% and 78%, the “Population Hoechst High Intensity Objects (%)” value [3] was 0% and the “Population Membrane Permeable-Phenotype (%)” value [3] was 2% and 3%. For the same molecule, the “Population Mitochondria Different-Phenotype (%)” value [3] was 2% and 1%, the “Population Mitotic Cells (%)” value [3] was 50% and 60% and the “Population Normal (%)” value [3] was 100%. The “Population Pyknosed Nuclei (%)” value [3] was 9%, the “Population Tubulin-Different-Phenotype (%)” value [3] was 13% and 5% and the “Total Cell Count” value [3] was 168 and 206. For the same molecule, the “Population Apoptotic (%)” value [4] was 61% and 70%, the “Population Fragmented Nuclei (%)” value [4] was 28% and 29% and the “Population Healthy Nuclei (%)” value [4] was 67% and 65%. The “Population Hoechst High Intensity Objects (%)” value [4] was 1% and 0%, the “Population Membrane Permeable-Phenotype (%)” value [4] was 3% and 0% and the “Population Mitochondria Different-Phenotype (%)” value [4] was 1% and 0%. For the same molecule, the “Population Mitotic Cells (%)” value [4] was 38% and 30%, the “Population Normal (%)” value [4] was 98% and 100% and the “Population Pyknosed Nuclei (%)” value [4] was 4% and 5%. For the same molecule, the “Population Tubulin-Different-Phenotype (%)” value [4] was 24% and 13%, the “Total Cell Count” value [4] was 292 and 355 and the “Population Apoptotic (%)” value [5] was 43% and 64%. The “Population Fragmented Nuclei (%)” value [5] was 14% and 12%, the “Population Healthy Nuclei (%)” value [5] was 75% and 80% and the “Population Hoechst High Intensity Objects (%)” value [5] was 0%. For the same molecule, the “Population Membrane Permeable-Phenotype (%)” value [5] was 0% and 1%, the “Population Mitochondria Different-Phenotype (%)” value [5] was 0% and the “Population Mitotic Cells (%)” value [5] was 56% and 35%. For the same molecule, the “Population Normal (%)” value [5] was 100%, the “Population Pyknosed Nuclei (%)” value [5] was 9% and 6% and the “Population Tubulin-Different-Phenotype (%)” value [5] was 8% and 1%. The “Total Cell Count” value [5] was 170 and 205, the “Population Apoptotic (%)” value [6] was 43% and 75% and the “Population Fragmented Nuclei (%)” value [6] was 27% and 30%. For the same molecule, the “Population Healthy Nuclei (%)” value [6] was 66%, the “Population Hoechst High Intensity Objects (%)” value [6] was 0% and the “Population Membrane Permeable-Phenotype (%)” value [6] was 1% and 2%. For the same molecule, the “Population Mitochondria Different-Phenotype (%)” value [6] was 0%, the “Population Mitotic Cells (%)” value [6] was 56% and 25% and the “Population Normal (%)” value [6] was 100% and 99%. The “Population Pyknosed Nuclei (%)” value [6] was 5% and 3%, the “Population Tubulin-Different-Phenotype (%)” value [6] was 29% and 12% and the “Total Cell Count” value [6] was 312 and 369.

`CCCNc1ccc2ncc(-c3ccncc3)n2n1` was tested, and the “Population Apoptotic (%)” value [1] was 30% and 34%, the “Population Fragmented Nuclei (%)” value [1] was 4% and 14% and the “Population Healthy Nuclei (%)” value [1] was 65% and 63%. The “Population Hoechst High Intensity Objects (%)” value [1] was 0%, the “Population Membrane Permeable-Phenotype (%)” value [1] was 14% and 6% and the “Population Mitochondria Different-Phenotype (%)” value [1] was 0%. The “Population Mitotic Cells (%)” value [1] was 69% and 65%, the “Population Normal (%)” value [1] was 100% and the “Population Pyknosed Nuclei (%)” value [1] was 29% and 21%. The “Population Tubulin-Different-Phenotype (%)” value [1] was 18% and 9%, the “Total Cell Count” value [1] was 144 and 202 and the “Population Apoptotic (%)” value [2] was 51% and 53%. For the same molecule, the “Population Fragmented Nuclei (%)” value [2] was 12% and 10%, the “Population Healthy Nuclei (%)” value [2] was 70% and 75% and the “Population Hoechst High Intensity Objects (%)” value [2] was 0%. For the same molecule, the “Population Membrane Permeable-Phenotype (%)” value [2] was 4% and 3%, the “Population Mitochondria Different-Phenotype (%)” value [2] was 5% and 1% and the “Population Mitotic Cells (%)” value [2] was 48% and 46%. For the same molecule, the “Population Normal (%)” value [2] was 100%, the “Population Pyknosed Nuclei (%)” value [2] was 17% and 13% and the “Population Tubulin-Different-Phenotype (%)” value [2] was 27% and 17%. For the same molecule, the “Total Cell Count” value [2] was 157 and 204, the “Population Apoptotic (%)” value [3] was 38% and 42% and the “Population Fragmented Nuclei (%)” value [3] was 9% and 14%. The “Population Healthy Nuclei (%)” value [3] was 61% and 63%, the “Population Hoechst High Intensity Objects (%)” value [3] was 0% and the “Population Membrane Permeable-Phenotype (%)” value [3] was 9% and 8%. The “Population Mitochondria Different-Phenotype (%)” value [3] was 2% and 1%, the “Population Mitotic Cells (%)” value [3] was 61% and 57% and the “Population Normal (%)” value [3] was 100%. The “Population Pyknosed Nuclei (%)” value [3] was 29% and 21%, the “Population Tubulin-Different-Phenotype (%)” value [3] was 25% and 13% and the “Total Cell Count” value [3] was 143 and 193. For the same molecule, the “Population Apoptotic (%)” value [4] was 75% and 65%, the “Population Fragmented Nuclei (%)” value [4] was 18% and 15% and the “Population Healthy Nuclei (%)” value [4] was 65% and 68%. For the same molecule, the “Population Hoechst High Intensity Objects (%)” value [4] was 0%, the “Population Membrane Permeable-Phenotype (%)” value [4] was 5% and 3% and the “Population Mitochondria Different-Phenotype (%)” value [4] was 8% and 7%. The “Population Mitotic Cells (%)” value [4] was 25% and 34%, the “Population Normal (%)” value [4] was 99% and 100% and the “Population Pyknosed Nuclei (%)” value [4] was 16%. For the same molecule, the “Population Tubulin-Different-Phenotype (%)” value [4] was 33% and 30%, the “Total Cell Count” value [4] was 151 and 200 and the “Population Apoptotic (%)” value [5] was 55% and 59%. For the same molecule, the “Population Fragmented Nuclei (%)” value [5] was 14% and 20%, the “Population Healthy Nuclei (%)” value [5] was 57% and 59% and the “Population Hoechst High Intensity Objects (%)” value [5] was 0%. The “Population Membrane Permeable-Phenotype (%)” value [5] was 15% and 8%, the “Population Mitochondria Different-Phenotype (%)” value [5] was 1% and 0% and the “Population Mitotic Cells (%)” value [5] was 44% and 40%. For the same molecule, the “Population Normal (%)” value [5] was 100% and 99%, the “Population Pyknosed Nuclei (%)” value [5] was 28% and 19% and the “Total Cell Count” value [5] was 150 and 228. The “Population Apoptotic (%)” value [6] was 61% and 80%, the “Population Fragmented Nuclei (%)” value [6] was 14% and 13% and the “Population Healthy Nuclei (%)” value [6] was 60% and 61%. For the same molecule, the “Population Hoechst High Intensity Objects (%)” value [6] was 0%, the “Population Membrane Permeable-Phenotype (%)” value [6] was 11% and 4% and the “Population Mitochondria Different-Phenotype (%)” value [6] was 6% and 5%. For the same molecule, the “Population Mitotic Cells (%)” value [6] was 38% and 20%, the “Population Normal (%)” value [6] was 99% and the “Population Pyknosed Nuclei (%)” value [6] was 24% and 25%. For the same molecule, the “Population Tubulin-Different-Phenotype (%)” value [6] was 45% and 33% and the “Total Cell Count” value [6] was 149 and 198.
